# Test results as given in ChEMBL document CHEMBL1773020, “Discovery of fused bicyclic agonists of the orphan G-protein coupled receptor GPR119 with in vivo activity in rodent models of glucose control” (Bioorg Med Chem Lett, 2011).
# What was measured:
# [1] = biological target: T1, Glucose-dependent insulinotropic receptor (Rattus norvegicus) (UniProt Q7TQN8); experiment: Selectivity ratio of EC50 for rat GPR119 to EC50 for human GPR119
# T1 sequence (whole entry): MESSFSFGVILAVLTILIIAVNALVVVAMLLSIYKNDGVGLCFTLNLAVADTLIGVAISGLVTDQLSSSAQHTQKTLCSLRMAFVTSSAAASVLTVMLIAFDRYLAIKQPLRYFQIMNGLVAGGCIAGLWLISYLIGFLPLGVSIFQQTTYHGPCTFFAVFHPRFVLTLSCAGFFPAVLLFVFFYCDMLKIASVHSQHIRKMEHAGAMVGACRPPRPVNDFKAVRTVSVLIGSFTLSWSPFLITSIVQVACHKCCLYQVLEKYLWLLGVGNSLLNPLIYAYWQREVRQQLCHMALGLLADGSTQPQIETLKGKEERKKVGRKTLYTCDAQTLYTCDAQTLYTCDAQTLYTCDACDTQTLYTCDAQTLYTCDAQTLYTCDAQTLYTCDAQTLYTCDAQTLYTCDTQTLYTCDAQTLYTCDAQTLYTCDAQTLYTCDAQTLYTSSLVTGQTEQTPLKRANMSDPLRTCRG
# [2] = biological target: T2, Glucose-dependent insulinotropic receptor (Homo sapiens) (UniProt Q8TDV5); experiment: Agonist activity at human GPR119 by melanophore assay relative to AR231453; type: functional
# T2 sequence (whole entry): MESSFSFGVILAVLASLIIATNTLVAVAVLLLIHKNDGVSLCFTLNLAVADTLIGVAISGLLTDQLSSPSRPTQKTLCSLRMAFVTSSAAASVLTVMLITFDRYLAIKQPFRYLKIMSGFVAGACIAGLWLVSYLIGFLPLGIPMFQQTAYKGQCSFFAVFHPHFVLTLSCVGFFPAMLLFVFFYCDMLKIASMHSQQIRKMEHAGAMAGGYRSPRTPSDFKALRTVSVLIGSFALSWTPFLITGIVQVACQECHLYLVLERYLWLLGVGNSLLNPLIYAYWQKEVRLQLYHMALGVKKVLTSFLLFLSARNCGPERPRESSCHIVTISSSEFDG
# How it was run: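 Melanophores transfected with human GPR119. Apparent Emax is the curve height normalized to the positive control AR231453, which is defined as a full agonist (100% efficacy).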
# [3] = biological target: T3, Glucose-dependent insulinotropic receptor (Homo sapiens, UniProt Q8TDV5); experiment: Agonist activity at human GPR119 by melanophore assay; type: functional
# T3 sequence (Q8TDV5 whole entry): T2 sequence (whole entry)
# How it was run: (§1)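 Agonist EC50 measured in melanophores transfected with the human or rat GPR119 receptor sequence. Values are means of multiple determinations (n).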
# [4] = biological target: T4, Glucose-dependent insulinotropic receptor (Rattus norvegicus, UniProt Q7TQN8); experiment: Agonist activity at rat GPR119 by melanophore assay; type: functional; how it was run: as §1
# T4 sequence (Q7TQN8 whole entry): T1 sequence (whole entry)
smiles,measurement,setting,value
CCOC(=O)N1CCC(Oc2ncnc3c2cnn3-c2ccc(S(C)(=O)=O)cc2)CC1,Ratio EC50,[1],13.9
same,Emax,[2],91%
same,EC50,[3],3.8 nM
same,EC50,[4],53 nM
CN(C)CCOC(=O)N1CCC(Oc2ncnc3c2cnn3-c2ccc(S(C)(=O)=O)cc2)CC1,EC50,[3],> 10000 nM
CCN(CC1CCN(C(=O)OC(C)(C)C)CC1)c1ncnc2c1cnn2-c1ccc(S(C)(=O)=O)cc1,Emax,[2],67%
same,EC50,[3],6.3 nM
CC(C)OC(=O)N1CCC(Oc2ncnc3c(-c4ccc(S(C)(=O)=O)cc4)noc23)CC1,Ratio EC50,[1],3
same,Emax,[2],65%
same,EC50,[3],14 nM
same,EC50,[4],40 nM
Cc1nc(OC2CCN(C(=O)OC(C)(C)C)CC2)c2c(C)nn(-c3ccc(S(C)(=O)=O)cc3)c2n1,Emax,[2],90%
same,EC50,[3],116 nM
CCN(CC1CCN(C(=O)OC(C)C)CC1)c1ncnc2c1cnn2-c1ccc(S(C)(=O)=O)cc1F,Ratio EC50,[1],77.6
same,Emax,[2],82%
same,EC50,[3],3.4 nM
same,EC50,[4],264 nM
CC(C)(C)OC(=O)N1CCC(Nc2ncnc3c2cnn3-c2ccc(S(C)(=O)=O)cc2)CC1,Ratio EC50,[1],> 40
same,Emax,[2],101%
same,EC50,[3],250 nM
same,EC50,[4],> 10000 nM
CC(C)OC(=O)N1CCC(Oc2ncnc3c2cnn3-c2ccc(S(C)(=O)=O)cc2)CC1,Emax,[2],83%
same,EC50,[3],3.5 nM
CC(C)(C)OC(=O)N1CCC([S+]([O-])c2ncnc3c2cnn3-c2ccc(S(C)(=O)=O)cc2)CC1 (stereo not drawn),EC50,[3],2400 nM
same,EC50,[4],> 10000 nM
CC(C)(C)OC(=O)N1CCC(Sc2ncnc3c2cnn3-c2ccc(S(C)(=O)=O)cc2)CC1,Ratio EC50,[1],3
same,Emax,[2],104%
same,EC50,[3],5.6 nM
same,EC50,[4],15.5 nM
CC(C)(C)OC(=O)N1CCC(Oc2ncnc3c2[nH]c(=O)n3-c2ccc(S(C)(=O)=O)cc2F)CC1,Emax,[2],64%
same,EC50,[3],0.6 nM
CC(C)(C)OC(=O)N1CCC(Cc2ncnc3c2cnn3-c2ccc(S(C)(=O)=O)cc2F)CC1,Ratio EC50,[1],25.9
same,Emax,[2],72%
same,EC50,[3],3.4 nM
same,EC50,[4],88 nM
CC(C)(C)COC(=O)N1CCC(Oc2ncnc3c2cnn3-c2ccc(S(C)(=O)=O)cc2)CC1,Ratio EC50,[1],8
same,Emax,[2],105%
same,EC50,[3],8.1 nM
same,EC50,[4],65 nM
CC(C)(C)OC(=O)N1CCC(Sc2ncnc3c2cnn3-c2ccc(S(C)(=O)=O)cc2F)CC1,Ratio EC50,[1],14.6
same,Emax,[2],98%
same,EC50,[3],0.5 nM
same,EC50,[4],7.3 nM
CC(C)(C)OC(=O)N1CCC(S(=O)(=O)c2ncnc3c2cnn3-c2ccc(S(C)(=O)=O)cc2)CC1,EC50,[3],> 10000 nM
same,EC50,[4],> 10000 nM
CC(C)c1noc(C2CCN(c3ncnc(Nc4ccc(S(C)(=O)=O)cc4)c3[N+](=O)[O-])CC2)n1,EC50,[3],5.1 nM
CC(C)(C)OC(=O)N1CCC(Oc2ncnc3c2nnn3-c2ccc(S(C)(=O)=O)cc2)CC1,Ratio EC50,[1],5.7
same,Emax,[2],103%
same,EC50,[3],7.4 nM
same,EC50,[4],42 nM
CN(CC1CCN(C(=O)OC(C)(C)C)CC1)c1ncnc2c1cnn2-c1ccc(S(C)(=O)=O)cc1,Emax,[2],89%
same,EC50,[3],11.6 nM
CC(C)COC(=O)N1CCC(Oc2ncnc3c2cnn3-c2ccc(S(C)(=O)=O)cc2)CC1,Emax,[2],99%
same,EC50,[3],4.2 nM
CS(=O)(=O)c1ccc(-n2ncc3c(OC4CCN(C(=O)OC5CCOC5)CC4)ncnc32)cc1 (stereo not drawn),Emax,[2],71%
same,EC50,[3],435 nM
CC(C)(C)OC(=O)N1CCC(Oc2ncnc3c(-c4ccc(S(C)(=O)=O)cc4)noc23)CC1,Ratio EC50,[1],24.3
same,Emax,[2],100%
same,EC50,[3],0.7 nM
same,EC50,[4],17 nM
CC(C)(C)OC(=O)N1CCC(CNc2ncnc3c2cnn3-c2ccc(S(C)(=O)=O)cc2)CC1,Emax,[2],87%
same,EC50,[3],265 nM
CC(C)c1noc(C2CCN(c3ncnc4c3cnn4-c3ccc(S(C)(=O)=O)cc3)CC2)n1,EC50,[3],42 nM
CC(C)c1noc(C2CCN(c3ncnc(Nc4ccc(S(C)(=O)=O)cc4F)c3[N+](=O)[O-])CC2)n1,EC50,[3],0.65 nM
CCCCOC(=O)N1CCC(Oc2ncnc3c2cnn3-c2ccc(S(C)(=O)=O)cc2)CC1,Emax,[2],79%
same,EC50,[3],7.5 nM
CC(C)(C)OC(=O)N1CCC(Oc2ncnc3c2ncn3-c2ccc(S(C)(=O)=O)cc2)CC1,Emax,[2],95%
same,EC50,[3],33.4 nM
